# Reference: PMC6986167 (Pharmacogenomics and Personalized Medicine, 2020)
# Values joined by “and” are separate entries in the source; they are usually repeats but may differ in a detail not shown here. Equal values may be shown once. Read-outs that look alike come from different tables or passages of the source.
# What was measured:
# [1] = carriership of low function allelic variants, patients on clopidogrel; cited from earlier work
# [2] = test system: platelets (ADP-activated, P2Y12 Reactivity Units)
# [3] = AF patients, p = 0.02, cited from earlier work
# [4] = Minimal equilibrium rivaroxaban concentration in blood plasma by HPLC-MS; type: in vivo, patients
# Outline: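 Plasma thawed at room temperature, protein-precipitated with methanol plus 0.1% hydrogen chloride 9:1, vortexed, left 10 min, spun 9000 RCF 10 min. C18 column at 40°C, isocratic ammonium acetate/formic acid, water:acetonitrile 70:30. Validated 5–1000 ng/mL. Genotypes by real-time PCR on EDTA blood.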
# [5] = data from the centers; cited from earlier work
structure (smiles),measurement,setting,value
COC(=O)[C@H](c1ccccc1Cl)N1CCc2sccc2C1 [clopidogrel],increase of risk of major adverse cardiovascular events (MACE),[1],1.5 fold
same,increase of risk of stent thrombosis,[1],2.8 fold
same,"Platelet reactivity units (PRU), M","[2]; ABCB1 3435 C>T CC, N=30",136.8 PRU
same,"Platelet inhibition rate (%), M","[2]; ABCB1 3435 C>T CC, N=30, ACS+AF patients on clopidogrel and rivaroxaban",29.8%
same,"Platelet inhibition rate (%), M","[2]; ABCB1 3435 C>T CT+TT, N=73",30.9%
same,"Platelet reactivity units (PRU), M","[2]; ABCB1 3435 C>T CT+TT, N=73",135.5 PRU
same,"Platelet reactivity units (PRU), M","[2]; ABCB1 rs4148738 CC (non-carriers of T), N=19",113.3 ± 57.1 PRU and 113.3 PRU
same,"Platelet inhibition rate (%), M","[2]; ABCB1 rs4148738 CC, N=19",34.5%
same,"Platelet reactivity units (PRU), M","[2]; ABCB1 rs4148738 CT+TT (T carriers), N=84",141.0 ± 62.3 PRU and 141.0 PRU
same,"Platelet inhibition rate (%), M","[2]; ABCB1 rs4148738 CT+TT, N=84",29.7%
same,"Platelet inhibition rate (%), M","[2]; CYP2C19*2 GA+AA, N=31",28.6%
same,"Platelet reactivity units (PRU), M","[2]; CYP2C19*2 GA+AA, N=31",145.2 PRU
same,"Platelet inhibition rate (%), M","[2]; CYP2C19*2 GG, N=72",31.4%
same,"Platelet reactivity units (PRU), M","[2]; CYP2C19*2 GG, N=72",131.9 PRU
same,"Platelet inhibition rate (%), M","[2]; CYP3A5*3 AG+AA, N=19",30.4%
same,"Platelet reactivity units (PRU), M","[2]; CYP3A5*3 AG+AA, N=19",139.8 PRU
same,"Platelet inhibition rate (%), M","[2]; CYP3A5*3 GG, N=84",30.6%
same,"Platelet reactivity units (PRU), M","[2]; CYP3A5*3 GG, N=84",135.0 PRU
same,platelet inhibition level,[2]; patients with in-hospital death,63.3%
same,platelet inhibition level,[2]; patients without in-hospital death,29.6%
O=C(NC[C@H]1CN(c2ccc(N3CCOCC3=O)cc2)C(=O)O1)c1ccc(Cl)s1 [Rivaroxaban],equilibrium rivaroxaban concentration,[3]; first value of bleeding comparison,48±30
same,equilibrium rivaroxaban concentration,[3]; second value of bleeding comparison,34 ± 26
same,"Rivaroxaban concentration, M","[4]; ABCB1 3435 C>T CT+TT, N=73",80.6
same,"Rivaroxaban concentration, M","[4]; ABCB1 rs4148738 CC, N=19",78.8
same,"Rivaroxaban concentration, M","[4]; ABCB1 rs4148738 CT+TT, N=84",78.9
same,"Rivaroxaban concentration, M","[4]; CYP2C19*2 GA+AA, N=31",86.2
same,"Rivaroxaban concentration, M","[4]; CYP2C19*2 GG, N=72",75.7
same,"Rivaroxaban concentration, M","[4]; CYP3A5*3 AG+AA, N=19",69.7
same,"Rivaroxaban concentration, M","[4]; CYP3A5*3 GG, N=84",81.6
same,rivaroxaban concentration,[4]; patients with HAS-BLED 3–9,92.3 ± 64.9
same,rivaroxaban concentration,[4]; patients with HAS-BLED <3,67.2 ± 47.4
same,average level of plasma concentration of rivaroxaban,[5],40 ng/mL
same,patients beyond the therapeutic range,[5],~40%
same,variation of plasma concentration of rivaroxaban,[5],15 fold
